B1: Osa-1-4 twister ribozyme (parent)
chain: CCGCCUAACACUGCCAAUGCCGGUCCCAAGCCCGGAUAAAAGUGGAGGGGGCGG

From the RNAGym collection of RNA variant scans (doi:10.1002/anie.201605470) come the findings set out here.

In this data set the parent is B1. Nature of the data set: self-cleavage, relative activity (ratio to wild type); higher = more cleavage; co-transcriptional. In short, it runs like this:
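The 48 positions downstream of the cleavage site in a 54-nucleotide Oryza sativa twister ribozyme template were synthesised at 97 % wild-type base and 1 % of each other base. The template was transcribed in vitro at 37 °C for 2 h, with self-cleavage allowed during transcription. Reads with or without upstream sequence after deep sequencing marked cleavage status, and relative activity is fraction cleaved normalised to wild type.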
Regarding G19A G48U, the self-cleavage was determined as 0.06. On to G19A G48A, for which the self-cleavage is 0.06. Under G19A G48C stands 0.06; under U18C U43A, 0.65; under U18C U43G, 0.3. Under U18C U43C stands 0.35; under A17U G13U, 0.03; under A17U G13A, 0.14. For A17U G13C, the self-cleavage came to 0.03. In the case of U18A U43A, the self-cleavage worked out at 0.83.

Take U18A U43C: the self-cleavage came to 0.36. U18A U43G: the self-cleavage stood at 0.58. As to U18A U37C, the self-cleavage was found to be 0.98. Under U18A U37G stands 0.93. As for U18A U37A, the figure is 0.63; as for U18G U37G, 0.85.

Turning to U18G U37C, the self-cleavage is 0.86. Consider U18G U37A, for which the self-cleavage amounted to 0.59. As to A17U G22C, the self-cleavage turned out to be 0.11.

Regarding A17U G22A, the self-cleavage was found to be 1.04. As to A17U G22U, the self-cleavage is 0.63. As for A17U U43C, the figure is 0.8; as for A17U U43A, 0.91; as for A17U U43G, 0.57.

For G19A G42C, the self-cleavage is 0.09. Under G19A G42U stands 0.06; under G19A G42A, 0.1.

Take A17U C15G: the self-cleavage came out at 0.54. Take A17U C15U: the self-cleavage is 0.64. Under A17U C15A stands 0.62; under G19A G44C, 0.72.

For the variant G19A G44U, the self-cleavage came out at 0.4. On to G19A G44A, for which the self-cleavage was determined as 0.23. In the case of A17U U18G, the self-cleavage amounted to 0.87. As to A17U U18C, the self-cleavage was found to be 0.9.

Consider A17U U18A, for which the self-cleavage is 0.89. Take U18G U24G: the self-cleavage stood at 0.05. Under U18G U24C stands 0.38. As for U18G U24A, the figure is 0.53. With A17U G54U, the self-cleavage worked out at 0.99.

As for A17U G54C, the self-cleavage worked out at 1. As for A17U G54A, the self-cleavage was found to be 0.99.

On to A17U G30U, for which the self-cleavage was found to be 0.04. On to A17U G30A, for which the self-cleavage was 0.05. Under A17U G30C stands 0.06; under G19A G34C, 0.25.

For the variant G19A G34U, the self-cleavage is 0.39. G19A G34A: the self-cleavage came to 0.61.

On to A17U G23A, for which the self-cleavage amounted to 0.56. For the variant A17U G23U, the self-cleavage is 0.13. With A17U G23C, the self-cleavage stood at 0.06. On to A17U C20U, for which the self-cleavage was determined as 0.95. Regarding A17U C20A, the self-cleavage amounted to 0.85. Under A17U C20G stands 0.23.

As for A17U G51U, the self-cleavage is 0.38. Consider A17U G51C, for which the self-cleavage amounted to 0.19.

Take A17U G51A: the self-cleavage is 0.67. For the variant A17U G42C, the self-cleavage is 0.29.

As to A17U G42A, the self-cleavage came out at 0.17. On to A17U G42U, for which the self-cleavage was 0.56.

With A17U G45C, the self-cleavage came out at 0.06. Under A17U G45A stands 0.54; under A17U G45U, 0.18. As for A17U C52U, the figure is 1.01.

Regarding A17U C52G, the self-cleavage worked out at 0.98. As for A17U C52A, the figure is 1.02. Under G19A stands 0.99; under A17U G47C, 0.16; under A17U G47A, 0.47. Under A17U G47U stands 0.45. Take U18G U43A: the self-cleavage was determined as 0.76. Regarding U18G U43G, the self-cleavage amounted to 0.77.

Turning to U18G U43C, the self-cleavage amounted to 0.67. On to A17U C21G, for which the self-cleavage came to 0.09. As for A17U C21A, the self-cleavage came to 0.83. Under A17U C21U stands 1.05. Under U18C U37G stands 0.95; under U18C U37A, 0.69; under U18C U37C, 0.97.

Take A17U C26G: the self-cleavage was 0.09. As for A17U C26A, the figure is 0.06.

Regarding A17U C26U, the self-cleavage is 1. Under G19A G23A stands 0.12; under G19A G23C, 0.06; under G19A G23U, 0.05. As for G19A G49A, the figure is 0.08; as for G19A G49C, 0.09. In the case of G19A G49U, the self-cleavage amounted to 0.08.

Consider U18A, for which the self-cleavage was 0.95. As for U18G, the figure is 0.84; as for U18C, 0.96; as for G19A G51U, 0.17. As for G19A G51A, the figure is 0.33; as for G19A G51C, 0.08. As for U18C U24A, the figure is 0.21; as for U18C U24C, 0.24; as for U18C U24G, 0.02.

As to A17U C33A, the self-cleavage was 0.19. In the case of A17U C33U, the self-cleavage worked out at 0.85. As to A17U C33G, the self-cleavage worked out at 0.06.

Regarding A17U C32G, the self-cleavage was determined as 0.17.

As to A17U C32A, the self-cleavage was 0.13. Turning to A17U C32U, the self-cleavage turned out to be 0.25.

With A17U G19C, the self-cleavage was 0.43. Consider A17U G19U, for which the self-cleavage was determined as 0.38. For A17U G19A, the self-cleavage is 0.83. As to A17U G48A, the self-cleavage came out at 0.16.

As for A17U G48U, the self-cleavage was determined as 0.08.

With A17U G48C, the self-cleavage turned out to be 0.13. For the variant A17U C14U, the self-cleavage was 0.79. A17U G44U: the self-cleavage turned out to be 0.94.

In the case of A17U G44A, the self-cleavage came out at 1.

Turning to A17U G44C, the self-cleavage was found to be 0.98. As for A17U G50C, the figure is 1.02. Regarding A17U G50A, the self-cleavage was 0.69.

A17U G50U: the self-cleavage is 1.02.

On to G19A G47C, for which the self-cleavage was 0.08. As for G19A G47U, the figure is 0.07; as for G19A G47A, 0.08; as for G19A G50C, 0.27. As for G19A G50A, the figure is 0.92; as for G19A G50U, 0.56. A17U U24A: the self-cleavage is 0.3. On to A17U U24C, for which the self-cleavage stood at 0.44. For A17U U24G, the self-cleavage was 0.03.

Take A17U C25G: the self-cleavage came to 0.1.

As to A17U C25U, the self-cleavage came out at 0.93. Under A17U C25A stands 0.14; under A17U G49C, 0.08; under A17U G49A, 0.25. As for A17U G49U, the figure is 0.22; as for A17U U12A, 0.94. Regarding A17U U12C, the self-cleavage is 0.58. A17U U12G: the self-cleavage is 0.44. Consider A17U C27A, for which the self-cleavage turned out to be 0.29. Under A17U C27G stands 0.13; under A17U C27U, 0.25. As to A17U C31A, the self-cleavage is 0.05. As for A17U C31G, the figure is 0.12. Under A17U C31U stands 0.94; under A17U U37G, 1.01. Under A17U U37A stands 0.73; under A17U U37C, 1.06. Regarding A17U G34C, the self-cleavage is 0.5. Under A17U G34A stands 0.82; under A17U G34U, 0.78. As for G19A G45A, the figure is 0.07.

With G19A G45U, the self-cleavage was determined as 0.06. Under G19A G45C stands 0.06; under U18A U24G, 0.02; under U18A U24C, 0.37. For U18A U24A, the self-cleavage came to 0.25.

Turning to G19A G22A, the self-cleavage stood at 0.35. Consider G19A G22C, for which the self-cleavage was found to be 0.05.

With G19A G22U, the self-cleavage came out at 0.12. Under A17U G53U stands 0.41; under A17U G53C, 0.12; under A17U G53A, 0.95. Under G19A G35A stands 0.83; under G19A G35C, 0.68; under G19A G35U, 0.2.

Take G19A G30C: the self-cleavage is 0.07. Under G19A G30U stands 0.06. G19A G30A: the self-cleavage worked out at 0.05. A17U G35A: the self-cleavage came out at 0.9. Under A17U G35U stands 0.92; under A17U G35C, 0.86.
